Assay results collected from several papers.
Each line is one published result; the experiments were not run side by side.
Target: Inhibitor of nuclear factor kappa-B kinase subunit alpha (CHUK, Homo sapiens, UniProt O15111)
One construct used (O15111 1-745): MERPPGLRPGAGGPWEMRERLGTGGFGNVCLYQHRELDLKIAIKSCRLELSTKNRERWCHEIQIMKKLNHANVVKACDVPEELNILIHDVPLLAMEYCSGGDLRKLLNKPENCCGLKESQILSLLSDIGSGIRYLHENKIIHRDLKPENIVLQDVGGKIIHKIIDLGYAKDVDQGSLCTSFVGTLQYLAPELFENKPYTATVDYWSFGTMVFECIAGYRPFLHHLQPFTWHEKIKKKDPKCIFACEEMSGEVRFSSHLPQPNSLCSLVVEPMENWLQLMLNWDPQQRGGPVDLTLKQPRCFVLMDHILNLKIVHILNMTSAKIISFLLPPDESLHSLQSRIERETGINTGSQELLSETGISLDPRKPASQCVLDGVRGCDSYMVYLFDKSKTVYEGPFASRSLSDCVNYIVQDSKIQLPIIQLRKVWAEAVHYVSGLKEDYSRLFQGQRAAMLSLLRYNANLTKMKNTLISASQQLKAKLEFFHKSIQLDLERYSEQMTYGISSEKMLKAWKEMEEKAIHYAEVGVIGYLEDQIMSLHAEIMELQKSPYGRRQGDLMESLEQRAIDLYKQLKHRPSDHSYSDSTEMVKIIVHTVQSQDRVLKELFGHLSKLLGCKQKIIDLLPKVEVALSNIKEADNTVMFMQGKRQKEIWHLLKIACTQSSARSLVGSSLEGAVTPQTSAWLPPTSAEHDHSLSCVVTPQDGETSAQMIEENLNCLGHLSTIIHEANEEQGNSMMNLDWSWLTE

| Compound | effect on | mode | method | concentration | quantity | result |
| --- | --- | --- | --- | --- | --- | --- |
| CCCOc1ccc(OC)c(F)c1C(=O)c1ccc(C(=O)N[C@@H]2CNC[C@H]2NC(=O)c2ccc3[nH]ncc3c2)cc1 | enzyme activity | inhibitor |  | 10 µM | remaining activity | 83% |
| CCS(=O)(=O)c1cc2cc(C[C@@](O)(CC(C)(C)c3ccc(F)cc3C(N)=O)C(F)(F)F)[nH]c2cn1 | cell-free assay |  | competition with immobilised ligand | 1 µM | remaining binding | 95% |
| CC(C)c1ccc(NC(=O)c2cccs2)c(-c2nc3ccccc3[nH]c2=O)c1 | enzyme activity | inhibitor |  | 1 µM | activity vs control | 104% |
| CN(C(=O)c1ccccc1)c1cc(N(C)c2ccc3c(c2)CCc2ccc(C(=O)NCCN4CCOCC4)cc2C3=O)ccc1F | cell-free assay |  | competition with immobilised ligand | 1 µM | remaining binding | 100% |
| c1ccc(CNc2nc(N3CCOc4ccccc43)nc3c2CCCC3)cc1 | target engagement in cells | inhibitor | chemoproteomics | 20 mM | inhibition | 10.8% |
| O=C(NCc1ncc(C(F)(F)F)cc1Cl)c1ccc2c(c1)C1(CCS(=O)(=O)CC1)[C@H](C1CC1)N2S(=O)(=O)c1ccc(F)cc1 | cell-free assay |  | competition with immobilised ligand | 1 µM | remaining binding | 77% |
| CCN(CC)CCNC(=O)c1c(C)[nH]c(/C=C2\C(=O)Nc3ccc(F)cc32)c1C | enzyme activity | inhibitor |  | 0.3 µM | inhibition | -1% |
| CC(C)(C)c1nc2c(s1)c1nc(N)ncc1c1ccc(NS(=O)(=O)c3c(F)cccc3F)c(F)c12 | enzyme activity | inhibitor | radiometric | 1 µM | remaining activity | 88% |
| Nc1ncnc2occ(-c3ccc(NC(=O)Nc4cc(C(F)(F)F)ccc4F)cc3)c12 | enzyme activity | inhibitor |  | 20 µM | remaining activity | 0% |
| CNCc1ccc(-c2cc(-c3nc(-c4ccc(S(=O)(=O)C(C)C)cc4)cnc3N)on2)cc1 | enzyme activity | inhibitor |  | 0.4 µM | inhibition | 17% |
| CC(=O)C1=C(C)N(c2cccc(C(F)(F)F)c2)C(=O)N[C@@H]1c1ccc(C#N)nc1 | cell-free assay |  | competition with immobilised ligand | 1 µM | remaining binding | 100% |
| COc1cc(Cl)c(C(=O)N[C@@H](CN[C@H]2CC[C@@H](N)CC2)Cc2ccc(C#N)cc2)cc1-c1ccc(CN[C@H](C)c2ccc(C)cc2)o1 | enzyme activity | inhibitor |  | 1 µM | remaining activity | 95% |
| Cc1ccc(Nc2nccc(N(C)c3ccc4c(C)n(C)nc4c3)n2)cc1S(N)(=O)=O | cell-free assay | inhibitor |  | 0.5 µM | remaining signal | 99.4% |
| CN([C@@H]1CCc2c(CC(=O)O)c3cc(S(C)(=O)=O)ccc3n2C1)S(=O)(=O)c1ccc(F)cc1 | cell-free assay |  | competition with immobilised ligand | 1 µM | remaining binding | 100% |
| COc1cccc2c(NCc3ccccc3)nc(-n3c(N)nc4ccccc43)nc12 | target engagement in cells | inhibitor | chemoproteomics | 20 mM | inhibition | 8.5% |
| CCC(=O)N[C@@H]1CC[C@H](C(=O)N(C)c2ccc(-c3nc4ccccc4o3)cc2)C1 | cell-free assay |  | competition with immobilised ligand | 1 µM | remaining binding | 100% |
| O=C1Nc2ccc(Cl)cc2C1=Cc1cc(Cl)c(O)c(Cl)c1 | cell-free assay |  |  | 0.5 µM | remaining signal | 97% |
| CN([C@@H]1CCc2c(CC(=O)O)c3ccccc3n2C1)S(=O)(=O)c1ccc(F)cc1 | cell-free assay |  | competition with immobilised ligand | 1 µM | remaining binding | 100% |
| CCCS(=O)(=O)Nc1ccc(F)c(C(=O)c2c[nH]c3ncc(-c4ccc(Cl)cc4)cc23)c1F | enzyme activity | inhibitor |  | 1 µM | inhibition | < 10% |
| CNC(=O)c1cc(Oc2ccc(NC(=O)Nc3ccc(Cl)c(C(F)(F)F)c3)cc2)ccn1 | enzyme activity | inhibitor |  | 10 µM | inhibition | -35% |
| Cc1ccc(C(=O)NCc2ccsc2)cc1C#Cc1cn(C(C)C)c2ncnc(N)c12 | enzyme activity | inhibitor |  | 1 µM | activity vs control | 102% |
| O=C1NC(=O)c2cc(Nc3ccc(F)cc3)c(Nc3ccc(F)cc3)cc21 | cell-free assay | inhibitor |  | 0.5 µM | remaining signal | 99.2% |
| Cc1sc(C(=O)NC2COC2)cc1-n1cc(NC(=O)Nc2c(F)cccc2Cl)cn1 | enzyme activity | inhibitor |  | 10 µM | remaining activity | 101% |
